# Reference: ChEMBL document CHEMBL5325390, “1,2,4-Triazole-3-thione analogues with an arylakyl group at position 4 as metallo-β-lactamase inhibitors” (Bioorg Med Chem, 2022)
# Key:
# Escherichia coli = assay: Synergistic antimicrobial activity against blaNDM-1-producing multidrug-resistant Escherichia coli SI-004M clinical isolate assessed as meropenem MIC at 32 ug/ml by CLSI based microdilution method (reference value: 64 ug/ml); type: functional; details: dose 32 µg/ml
# Beta-lactamase VIM-1 = Beta-lactamase VIM-1 (Bacteria, UniProt Q8GDC1); assay: Binding affinity to VIM-1 (unknown origin) expressed in Escherichia coli BL21(DE3) assessed as inhibition constant by measuring rate of substrate hydrolysis by UV-Vis spectrophotometric analysis
# Summary of the method: (§1)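 Purified MBL (1–70 nM) with 150 µM imipenem or meropenem as reporter substrate, 50 mM HEPES pH 7.5, 30 °C. Hydrolysis followed by absorbance at 300 nm without and with inhibitor (0.5 µM–1 mM). Ki from the slope of v0/vi vs [I] under a competitive model, or from Dixon plots varying inhibitor and substrate. […] Triplicate, mean ± SD.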
# Klebsiella pneumoniae [1] = assay: Antimicrobial synergistic activity against blaVIM-4-producing multidrug-resistant Klebsiella pneumoniae VA416/02 clinical isolate assessed as meropenem MIC at 32 ug/ml by CLSI based broth microdilution method (reference value: 16 ug/ml); type: functional; details: dose 32 µg/ml
# [2] = Binding affinity to VIM-2 (unknown origin) expressed in Escherichia coli BL21(DE3) assessed as inhibition constant by measuring rate of substrate hydrolysis by UV-Vis spectrophotometric analysis; summary of the method: as §1
# Klebsiella pneumoniae [3] = assay: Antimicrobial synergistic activity against blaVIM-1-producing multidrug-resistant Klebsiella pneumoniae 7023 clinical isolate assessed as meropenem MIC at 32 ug/ml by CLSI based broth microdilution method (reference value: 16 ug/ml); type: functional; details: dose 32 µg/ml
# [4] = target: Metallo-beta-lactamase type 2 (Bacteria, UniProt C7C422); assay: Binding affinity to NDM1 (unknown origin) expressed in Escherichia coli BL21(DE3) assessed as inhibition constant by measuring rate of substrate hydrolysis by UV-Vis spectrophotometric analysis; summary of the method: as §1
# [5] = Binding affinity to IMP1 (unknown origin) expressed in Escherichia coli BL21(DE3) assessed as inhibition constant by measuring rate of substrate hydrolysis by UV-Vis spectrophotometric analysis; summary of the method: as §1
# [6] = Binding affinity to VIM-4 (unknown origin) expressed in Escherichia coli BL21(DE3) assessed as inhibition constant by measuring rate of substrate hydrolysis by UV-Vis spectrophotometric analysis; summary of the method: as §1
# [7] = target: Metallo-beta-lactamase type 2 (Bacteria) (UniProt C7C422); assay: Inhibition of NDM1 (unknown origin) expressed in Escherichia coli BL21(DE3) assessed as substrate hydrolysis at 100 uM by UV-Vis spectrophotometric analysis relative to control
# Summary of the method: (§2)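 Single-point screen at 100 or 200 µM inhibitor against purified MBL (1–70 nM) with 150 µM imipenem or meropenem reporter substrate, 50 mM HEPES pH 7.5, 30 °C. Initial hydrolysis rate read by absorbance at 300 nm and compared with the uninhibited reaction. Triplicate.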
# [8] = target: Metallo-beta-lactamase type 2 (Bacteria) (UniProt C7C422); assay: Inhibition of NDM1 (unknown origin) expressed in Escherichia coli BL21(DE3) assessed as substrate hydrolysis at 200 uM by UV-Vis spectrophotometric analysis relative to control; summary of the method: as §2
# [9] = tested on: metallo-β-lactamase IMP-1 (Pseudomonas aeruginosa); assay: Inhibition of IMP1 (unknown origin) expressed in Escherichia coli BL21(DE3) assessed as substrate hydrolysis at 100 uM by UV-Vis spectrophotometric analysis relative to control
# [10] = tested on: metallo-β-lactamase VIM-2 (Pseudomonas aeruginosa); assay: Inhibition of VIM-2 (unknown origin) expressed in Escherichia coli BL21(DE3) assessed as substrate hydrolysis at 100 uM by UV-Vis spectrophotometric analysis relative to control
# [11] = tested on: metallo-β-lactamase IMP-1 (Pseudomonas aeruginosa); assay: Inhibition of IMP1 (unknown origin) expressed in Escherichia coli BL21(DE3) assessed as substrate hydrolysis at 200 uM by UV-Vis spectrophotometric analysis relative to control
# [12] = tested on: metallo-β-lactamase VIM-2 (Pseudomonas aeruginosa); assay: Inhibition of VIM-2 (unknown origin) expressed in Escherichia coli BL21(DE3) assessed as substrate hydrolysis at 200 uM by UV-Vis spectrophotometric analysis relative to control
# [13] = tested on: metallo-β-lactamase VIM-4 (Pseudomonas aeruginosa); assay: Inhibition of VIM-4 (unknown origin) expressed in Escherichia coli BL21(DE3) assessed as substrate hydrolysis at 100 uM by UV-Vis spectrophotometric analysis relative to control
# [14] = tested on: metallo-β-lactamase VIM-4 (Pseudomonas aeruginosa); assay: Inhibition of VIM-4 (unknown origin) expressed in Escherichia coli BL21(DE3) assessed as substrate hydrolysis at 200 uM by UV-Vis spectrophotometric analysis relative to control
# Chain of Metallo-beta-lactamase type 2 (C7C422 whole entry): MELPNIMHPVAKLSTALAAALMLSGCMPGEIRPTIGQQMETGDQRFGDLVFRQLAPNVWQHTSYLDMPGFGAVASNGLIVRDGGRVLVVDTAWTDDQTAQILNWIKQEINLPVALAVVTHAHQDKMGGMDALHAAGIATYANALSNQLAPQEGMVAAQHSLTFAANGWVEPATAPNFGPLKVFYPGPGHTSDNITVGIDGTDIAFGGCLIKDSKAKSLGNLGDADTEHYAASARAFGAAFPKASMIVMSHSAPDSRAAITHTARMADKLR
# Chain of Metallo-beta-lactamase type 2 (Bacteria) (C7C422 whole entry): as above
inhibition [7] [%],inhibition [8] [%],inhibition [9] [%],inhibition [10] [%],inhibition [11] [%],inhibition [12] [%],inhibition [13] [%],inhibition [14] [%],Structure (SMILES),MIC (Escherichia coli) [mg/L],Ki (Beta-lactamase VIM-1) [µM],MIC (Klebsiella pneumoniae [1]) [mg/L],Ki [2] [µM],MIC (Klebsiella pneumoniae [3]) [mg/L],Ki ([4]; read-out: Ki) [µM],Ki ([5]; read-out: Ki) [µM],Ki [6] [µM],Ki ([5]; read-out: Ki(app)) [µM],Ki ([4]; read-out: Ki(app)) [µM]
< 30,–,< 30,–,–,–,–,–,O=C(O)c1ccccc1CCn1c(-c2cccc(-c3ccccc3)c2)n[nH]c1=S,–,–,–,0.08,–,–,–,2.1,–,–
< 30,< 50,55,< 30,–,< 50,< 30,< 50,CC(Cn1c(-c2ccccc2)n[nH]c1=S)c1ccccc1 (configuration not stated),–,–,–,–,–,–,–,–,–,–
69,–,< 30,< 30,< 50,< 50,< 30,< 50,S=c1[nH]nc(-c2cccc(-c3ccccc3)c2)n1[C@@H]1C[C@H]1c1ccccc1,–,–,–,–,–,–,–,–,–,–
< 30,< 50,35,< 30,–,< 50,–,–,COc1ccc(O)c(-c2n[nH]c(=S)n2CCc2ccc(OCc3ccccc3)cc2)c1,–,11.1,–,–,–,–,–,0.54,–,–
< 30,< 50,< 30,< 30,< 50,< 50,–,–,O=C1OC(Cn2c(-c3cccc(-c4ccccc4)c3)n[nH]c2=S)c2ccccc21 (configuration not stated),–,–,–,–,–,–,–,–,–,–
< 30,< 50,< 30,< 30,< 50,< 50,< 30,< 50,S=c1[nH]nc(-c2ccc3ccccc3c2)n1CCc1ccccc1,–,3.7,–,–,–,–,–,–,–,–
45,–,45,< 30,–,< 50,< 30,< 50,O=C(NCc1ccccc1)c1ccccc1CCn1c(-c2ccccc2)n[nH]c1=S,–,–,–,–,–,–,–,–,–,–
< 30,< 50,–,< 30,–,< 50,–,–,Oc1ccc(CCn2c(-c3ccc4ccccc4c3)n[nH]c2=S)cc1,–,3.3,–,–,–,–,24,3.2,–,–
–,–,–,< 30,–,–,–,–,S=c1[nH]nc(-c2cc(Cl)cc(Cl)c2)n1/N=C/c1ccc(OCc2ccccc2)cc1,–,–,–,–,–,–,0.1,0.6,–,–
< 30,–,–,–,–,–,–,–,Sc1nnc(-c2ccccc2)n1-c1ccccc1,–,3.2,–,16,–,–,–,–,–,–

# The remaining lines, values behind:
Structure (SMILES),inhibition [7] [%],inhibition [8] [%],inhibition [9] [%],inhibition [10] [%],inhibition [11] [%],inhibition [12] [%],inhibition [13] [%],inhibition [14] [%],MIC (Escherichia coli) [mg/L],Ki (Beta-lactamase VIM-1) [µM],MIC (Klebsiella pneumoniae [1]) [mg/L],Ki [2] [µM],MIC (Klebsiella pneumoniae [3]) [mg/L],Ki ([4]; read-out: Ki) [µM],Ki ([5]; read-out: Ki) [µM],Ki [6] [µM],Ki ([5]; read-out: Ki(app)) [µM],Ki ([4]; read-out: Ki(app)) [µM]
Oc1ccc(CCn2c(-c3ccccc3)n[nH]c2=S)cc1,–,–,–,–,–,–,–,–,64,2.1,4,6.1,4,12,42,2.3,–,–
Cc1ccccc1-c1n[nH]c(=S)n1CCc1ccccc1,< 30,< 50,–,–,–,–,–,–,–,3.3,4,9.4,4,–,–,2.4,14,–
Cn1cccc1-c1n[nH]c(=S)n1CC1OC(=O)c2ccccc21 (configuration not stated),31,–,30,38,–,–,–,–,32,2.2,2,–,2,–,–,2.5,–,–
COc1ccc(O)c(-c2n[nH]c(=S)n2CCc2ccc(O)cc2)c1,< 30,< 50,< 30,–,< 50,–,–,–,–,1.6,2,3.9,2,–,–,1.9,–,–
O=C1OC(Cn2c(-c3ccc(-c4ccccc4)cc3)n[nH]c2=S)c2ccccc21 (configuration not stated),< 30,< 50,48,< 30,–,< 50,–,–,–,–,–,–,–,–,–,–,–,–
S=c1[nH]nc(-c2ccc3ccccc3c2)n1[C@@H]1C[C@H]1c1ccccc1,< 30,< 50,< 30,< 30,< 50,< 50,35,–,–,–,–,–,–,–,–,–,–,–
O=C1OC(Cn2c(-c3ccccc3)n[nH]c2=S)c2ccccc21 (configuration not stated),51,–,< 30,< 30,< 50,< 50,–,–,64,0.75,2,–,2,–,–,7.8,–,–
Oc1ccc(/C=N/n2c(-c3ccccc3-c3ccccc3)n[nH]c2=S)c(O)c1,–,–,–,–,–,–,–,–,–,–,–,4.5,–,6.4,12,9,–,–
COc1ccc(O)c(-c2n[nH]c(=S)n2[C@@H]2C[C@H]2c2ccccc2)c1,–,–,–,41,–,–,–,–,32,2.2,2,–,4,9.5,4.6,2.5,–,–
S=c1[nH]nc(-c2ccccc2)n1CCc1ccccc1,< 30,< 50,< 30,< 30,< 50,< 50,–,–,64,3.2,2,–,2,–,–,2.1,–,–
Oc1ccc(CCn2c(-c3cc(-c4ccccc4)ccc3O)n[nH]c2=S)c(O)c1,38,–,44,–,–,–,–,–,64,0.76,2,1.9,1,–,–,0.85,–,–
FC(F)(F)c1ccc(CCn2c(-c3ccccc3)n[nH]c2=S)cc1,< 30,< 50,< 30,< 30,< 50,< 50,–,–,–,–,–,–,–,–,–,–,–,–
O=C(O)c1ccc(-n2c(S)nnc2-c2ccccc2)cc1,< 30,–,–,–,–,–,–,–,–,–,–,–,–,–,–,–,–,–
O=C1OC(Cn2c(-c3ccc4ccccc4c3)n[nH]c2=S)c2ccccc21 (configuration not stated),–,–,–,< 30,–,< 50,–,–,–,6.3,–,–,–,–,9.8,8.2,–,28
Oc1cccc(CCn2c(-c3cccc(-c4ccccc4)c3)n[nH]c2=S)c1O,–,–,–,–,–,–,–,–,32,0.7,4,1.8,16,22.4,20,0.8,–,–
COc1ccc(O)c(-c2n[nH]c(=S)n2CCc2ccccc2)c1,–,–,–,–,–,–,–,–,64,1.9,2,3.9,4,6.8,20.2,1.5,–,–
Cc1ccccc1-c1n[nH]c(=S)n1CCc1ccc(O)cc1,< 30,< 50,56,–,–,–,–,–,–,–,–,–,–,–,–,1.6,–,–
O=C(O)c1ccccc1/C=N/n1c(-c2cccc(-c3ccccc3)c2)n[nH]c1=S,–,–,–,–,–,–,–,–,–,–,–,0.2,–,4.2,17.7,0.04,–,–
Oc1ccc(CCn2c(-c3ccccc3)n[nH]c2=S)c(O)c1,–,–,–,< 30,–,< 50,–,–,–,5.1,2,–,4,–,27,4.1,–,42
Cc1ccccc1CCn1c(-c2ccccc2)n[nH]c1=S,< 30,< 50,< 30,< 30,< 50,< 50,–,–,–,–,–,–,–,–,–,–,–,–
Oc1ccc(CCn2c(-c3ccccc3-c3ccccc3)n[nH]c2=S)c(O)c1,–,–,< 30,35,< 50,–,–,–,–,27,–,–,–,15.2,–,60,–,–
